Published values collected from several papers.
CHEK2: Serine/threonine-protein kinase Chk2 (CHEK2, Homo sapiens, UniProt O96017)
MPO: Myeloperoxidase (MPO, Homo sapiens, UniProt P05164)
SLC6A2: Sodium-dependent noradrenaline transporter (SLC6A2, Homo sapiens, UniProt P23975)

For `COc1ccc2oc(-c3ccc4nc(N)oc4c3)c/c(=N\c3ccccc3NC(=O)CCN)c2c1`, the remaining binding was 76% (CHEK2; binding; 1 µM).
The remaining binding of `C1=C/COCc2cc(ccc2OCCN2CCCC2)Nc2nccc(n2)-c2cccc(c2)COC/1` is reported as 88% (Fibroblast growth factor receptor 1 (FGFR1, Homo sapiens, UniProt P11362); binding; 0.1 µM).
`CC(C)OCCn1c(=S)[nH]c(=O)c2[nH]ccc21` gave a remaining activity of 93.7% (MPO; enzyme activity, inhibitor; 0.156 µM).
`CCOC(=O)[C@@]12C[C@@H]1[C@@H](n1cnc3c(NCCCCc4ccccc4)nc(C#Cc4ccc(Cl)s4)nc31)[C@H](O)[C@@H]2O` has an inhibition of 3% (SLC6A2; ligand displacement, radioligand; 10 µM).
The inhibition of `NC/C(=C\F)COc1cccc(Cn2c(=S)[nH]c(=O)c3[nH]cnc32)c1` is reported as 99.7% (MPO; enzyme activity, inhibitor, fluorescence; 3 µM).
For `CNC(=O)[C@@]12C[C@@H]1[C@@H](n1cnc3c(Nc4ccccc4)nc(C#Cc4ccc(Cl)s4)nc31)[C@H](O)[C@@H]2O`, the inhibition was 77% (SLC6A2; ligand displacement, radioligand; 10 µM).
The remaining binding of `CCCCC(=O)Nc1ccc(-c2ccc3ncn(CCC)c(=O)c3c2)cn1` is reported as 96% (CHEK2; binding, competition with immobilised ligand; 0.5 µM).
The inhibition of `CSc1nc(NCCC2CC2)c2ncn([C@H]3[C@H](O)[C@H](O)[C@@H]4C[C@@H]43)c2n1` is reported as 5% (SLC6A2; ligand displacement, radioligand; 10 µM).
The inhibition of `Cc1cc(O)c(-c2ccc([C@@H](C)CN(C)C)cc2)c2c1[nH]c(=O)c1sccc12` is reported as 3.12% (Peripheral plasma membrane protein CASK (CASK, Homo sapiens, UniProt O14936); cell-free assay, inhibitor; 0.1 µM, lysate).
